Results as given in ChEMBL document CHEMBL4334465, “SAR Studies on Aromatic Acylhydrazone-Based Inhibitors of Fungal Sphingolipid Synthesis as Next-Generation Antifungal Agents” (J Med Chem, 2019).
≈ marks a conversion by molar mass, not a printed value. Calls of active or inactive are those of the source. The calls are words filed in the database; no cut-off is given here.

Experiments:
[1] = system: Pichia kudriavzevii; experiment: Antifungal activity against Candida krusei 6258 assessed as FICI in presence of fluconazole; format: functional
Procedure, shortened: (§1)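 Checkerboard combination scored by fractional inhibitory concentration index. Acylhydrazone serially diluted 16 to 0.015 μg/mL (11 dilutions). Partner drug in seven dilutions: fluconazole 12 to 0.19 μg/mL, amphotericin B 5 to 0.078 μg/mL, caspofungin, itraconazole or voriconazole 8 to 0.007 μg/mL.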

[2] = system: [Candida] auris; experiment: Antifungal activity against Candida auris assessed as FICI in presence of fluconazole; format: functional, Candidozyma auris; procedure, shortened: as §1
[3] = system: Candida parapsilosis; experiment: Antifungal activity against Candida parapsilosis assessed as FICI in presence of voriconazole; format: functional; procedure, shortened: as §1
[4] = system: Aspergillus fumigatus; experiment: Antifungal activity against Aspergillus fumigatus assessed as FICI in presence of itraconazole; format: functional; procedure, shortened: as §1
[5] = system: Cryptococcus neoformans; experiment: Antifungal activity against Cryptococcus neoformans H99 assessed as FICI in presence of voriconazole; format: functional, var grubii H99; procedure, shortened: as §1
[6] = system: [Candida] auris; experiment: Antifungal activity against Candida auris assessed as FICI in presence of itraconazole; format: functional, Candidozyma auris; procedure, shortened: as §1
[7] = system: Aspergillus fumigatus; experiment: Antifungal activity against Aspergillus fumigatus measured after 24 to 72 hrs; format: functional
Procedure, shortened: (§2)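 Modified CLSI broth microdilution with inoculum per M27A3. Compounds were serially diluted 32 to 0.03 μg/mL. Media: C. neoformans in HEPES-buffered YNB without amino acids (pH 7.0, 2% glucose); Candida strains in YNB without ammonium sulfate or amino acids plus 1% asparagine (pH 7.0, 2% glucose); A. fumigatus in RPMI (pH 7.0, 2% glucose).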

[8] = system: Pichia kudriavzevii; experiment: Antifungal activity against Candida krusei 6258 assessed as FICI in presence of itraconazole; format: functional; procedure, shortened: as §1
[9] = system: Aspergillus fumigatus; experiment: Antifungal activity against Aspergillus fumigatus assessed as FICI in presence of voriconazole; format: functional; procedure, shortened: as §1
[10] = system: Candida albicans; experiment: Antifungal activity against Candida albicans assessed as FICI in presence of caspofungin; format: functional; procedure, shortened: as §1
[11] = system: Candida albicans; experiment: Antifungal activity against Candida albicans assessed as FICI in presence of itraconazole; format: functional; procedure, shortened: as §1
[12] = system: Candida albicans; experiment: Antifungal activity against Candida albicans measured after 24 to 72 hrs; format: functional; procedure, shortened: as §2
[13] = system: Pichia kudriavzevii; experiment: Antifungal activity against fluconazole-resistant Candida krusei assessed as FICI in presence of fluconazole; format: functional
Procedure, shortened: (§3)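 Checkerboard in 96-well plate. Test compound diluted 16 to 0.015 μg/mL (11 dilutions) against the partner drug in seven dilutions: fluconazole 12 to 0.19 μg/mL, caspofungin, itraconazole or voriconazole 8 to 0.007 μg/mL. Fractional inhibitory concentration index (FICI) calculated from the combinations.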

[14] = system: Candida parapsilosis; experiment: Antifungal activity against Candida parapsilosis measured after 24 to 72 hrs; format: functional; settings: Lodderomyces parapsilosis; procedure, shortened: as §2
[15] = system: Pichia kudriavzevii; experiment: Antifungal activity against Candida krusei 6258 assessed as FICI in presence of caspofungin; format: functional; procedure, shortened: as §1
[16] = Selectivity index, ratio of LD50 for human HepG2 cells to MIC80 for Cryptococcus neoformans H99; format: toxicity; settings: read-out: Selectivity Index
Procedure, shortened: (§4)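 SI = LD₅₀/MIC₈₀. Cytotoxicity: A549 or HepG2 cells (DMEM, 10% FBS, passage 7, 10⁵ cells/well) adhered 14 h, then exposed to 0.03–128 μg/mL for 24 or 48 h at 37°C, 5% CO₂; MTT 4 h, formazan dissolved in DMSO, read at 570 nm. MIC₈₀ against C. neoformans from broth microdilution in HEPES-buffered YNB, pH 7.0.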

[17] = system: Pichia kudriavzevii; experiment: Antifungal activity against fluconazole-resistant Candida krusei assessed as FICI in presence of voriconazole; format: functional; procedure, shortened: as §3
[18] = system: Cryptococcus neoformans; experiment: Fungicidal activity against Cryptococcus neoformans H99 measured after 72 hrs by time-kill assay; format: functional, var grubii H99
Procedure, shortened: (§5)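 Overnight C. neoformans washed in PBS and resuspended in HEPES-buffered YNB, pH 7.4. 2 × 10⁴ cells exposed to a range of drug concentrations in 10 mL with 0.5% DMSO final, at 37°C, 5% CO₂, shaking at 200 rpm. Aliquots sampled over 96 h, diluted and plated on YPD; CFU counted after 48 h at 30°C.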

[19] = system: Cryptococcus neoformans; experiment: Fungicidal activity against Cryptococcus neoformans H99 measured up to 96 hrs by time-kill assay; format: functional, organism-based; settings: var grubii H99; procedure, shortened: as §5
[20] = system: Candida parapsilosis; experiment: Antifungal activity against Candida parapsilosis assessed as FICI in presence of fluconazole; format: functional; procedure, shortened: as §1
[21] = system: Pichia kudriavzevii; experiment: Antifungal activity against fluconazole-resistant Candida krusei assessed as FICI in presence of caspofungin; format: functional; procedure, shortened: as §3
[22] = system: Aspergillus fumigatus; experiment: Antifungal activity against Aspergillus fumigatus assessed as FICI in presence of fluconazole; format: functional; procedure, shortened: as §1
[23] = system: HepG2; experiment: Cytotoxicity against human HepG2 cells after 24 to 48 hrs by MTT assay; format: functional; settings: read-out: LD50 (the source's name)
Procedure, shortened: (§6)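 A549 and HepG2 kept in DMEM with 10% FBS and 1% pen-strep. At passage 7, seeded at 10⁵ cells/well and allowed to adhere 14 h. Compound added at 0.03–128 μg/mL, untreated wells as controls. Incubation 37°C, 5% CO₂ for 24 or 48 h. MTT (5 mg/mL in PBS) added for 4 h, formazan dissolved in DMSO, OD570.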

[24] = system: [Candida] auris; experiment: Antifungal activity against Candida auris assessed as FICI in presence of caspofungin; format: functional, Candidozyma auris; procedure, shortened: as §1
[25] = system: Cryptococcus neoformans; experiment: Antifungal activity against Cryptococcus neoformans H99 assessed as FICI in presence of itraconazole; format: functional, var grubii H99; procedure, shortened: as §1
[26] = system: [Candida] auris; experiment: Antifungal activity against Candida auris assessed as FICI in presence of voriconazole; format: functional, Candidozyma auris; procedure, shortened: as §1
[27] = system: Candida albicans; experiment: Antifungal activity against Candida albicans assessed as FICI in presence of voriconazole; format: functional; procedure, shortened: as §1
[28] = system: Cryptococcus neoformans; experiment: Antifungal activity against Cryptococcus neoformans H99 measured after 24 to 72 hrs; format: functional; settings: var grubii H99; procedure, shortened: as §2
[29] = system: Pichia kudriavzevii; experiment: Antifungal activity against fluconazole-resistant Candida krusei assessed as FICI in presence of itraconazole; format: functional; procedure, shortened: as §3
[30] = Selectivity index, ratio of LD50 for human A549 cells to MIC80 for Cryptococcus neoformans H99; format: toxicity; settings: read-out: Selectivity Index; procedure, shortened: as §4
[31] = system: A549; experiment: Cytotoxicity against human A549 cells after 24 to 48 hrs by MTT assay; format: functional; settings: read-out: LD50 (the source's name); procedure, shortened: as §6
[32] = system: Pichia kudriavzevii; experiment: Antifungal activity against Candida krusei 6258 assessed as FICI in presence of voriconazole; format: functional; procedure, shortened: as §1
[33] = system: Candida parapsilosis; experiment: Antifungal activity against Candida parapsilosis assessed as FICI in presence of caspofungin; format: functional; procedure, shortened: as §1
[34] = system: Cryptococcus neoformans; experiment: Antifungal activity against Cryptococcus neoformans H99 assessed as FICI in presence of fluconazole; format: functional, var grubii H99; procedure, shortened: as §1
[35] = system: Candida albicans; experiment: Antifungal activity against Candida albicans assessed as FICI in presence of fluconazole; format: functional; procedure, shortened: as §1
[36] = system: Pichia kudriavzevii; experiment: Antifungal activity against Candida krusei measured after 24 to 72 hrs; format: functional
Procedure, shortened: (§7)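 MIC by modified CLSI broth microdilution. Candida strains grown in YNB without ammonium sulfate or amino acids with 1% asparagine, pH 7.0, 2% glucose. Inoculum per CLSI M27A3. Compound serially diluted 32 to 0.03 μg/mL. Incubation 37°C, 5% CO₂, 24–72 h, then OD450. MIC80 taken as the lowest concentration giving 80% growth inhibition versus untreated control.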

[37] = system: Cryptococcus neoformans; experiment: Antifungal activity against Cryptococcus neoformans H99 assessed as FICI in presence of amphotericin B; format: functional, var grubii H99; procedure, shortened: as §1
[38] = system: Candida parapsilosis; experiment: Antifungal activity against Candida parapsilosis assessed as FICI in presence of itraconazole; format: functional; procedure, shortened: as §1
[39] = system: [Candida] auris; experiment: Antifungal activity against Candida auris measured after 24 to 72 hrs; format: functional; settings: Candidozyma auris; procedure, shortened: as §2
[40] = system: Pichia kudriavzevii; experiment: Antifungal activity against multi-drug resistant Candida krusei measured after 24 to 72 hrs; format: functional; procedure, shortened: as §7
[41] = system: J774; experiment: Inhibition of glucosylceramide synthesis in mouse J774 cells in presence of [3H]palmitate; format: cell-based
[42] = system: Cryptococcus neoformans; experiment: Inhibition of glucosylceramide synthesis in Cryptococcus neoformans H99 in presence of [3H]palmitate; format: functional, organism-based; settings: var grubii H99
[43] = system: Cryptococcus neoformans; experiment: Antifungal activity against Cryptococcus neoformans H99 infected in CBA/J mouse assessed as increase in survival at 1.2 mg/kg, ip; format: functional, organism-based; settings: var grubii H99

O=C(N/N=C/c1cc(Br)ccc1O)c1ccc(Br)cc1Br
fractional inhibitory concentration index (FICI) [1]: 1.002
fractional inhibitory concentration index (FICI) [2]: 2
fractional inhibitory concentration index (FICI) [3]: 0.135
fractional inhibitory concentration index (FICI) [4]: 0.484
fractional inhibitory concentration index (FICI) [5]: 0.072
fractional inhibitory concentration index (FICI) [6]: 1.016
MIC80 [7]: > 16 µg/mL
fractional inhibitory concentration index (FICI) [8]: 2.015
fractional inhibitory concentration index (FICI) [9]: 0.515
fractional inhibitory concentration index (FICI) [10]: 0.502
fractional inhibitory concentration index (FICI) [11]: 0.128
MIC80 [12]: > 16 µg/mL
fractional inhibitory concentration index (FICI) [13]: 2
MIC80 [14]: 8 µg/mL (≈ 16.8 µM)
fractional inhibitory concentration index (FICI) [15]: 1.002
selectivity ratio [16]: 1070
fractional inhibitory concentration index (FICI) [17]: 1.063
MFC100 [18]: 0.06 µg/mL (≈ 0.126 µM)
Activity [19]: Dose-dependent effect
fractional inhibitory concentration index (FICI) [20]: 1.015
fractional inhibitory concentration index (FICI) [21]: 2
fractional inhibitory concentration index (FICI) [22]: 2
CC50 [23]: 64 µg/mL (≈ 134 µM)
fractional inhibitory concentration index (FICI) [24]: 2
fractional inhibitory concentration index (FICI) [25]: 0.072
fractional inhibitory concentration index (FICI) [26]: 1.125
fractional inhibitory concentration index (FICI) [27]: 0.256
MIC80 [28]: 0.06 µg/mL (≈ 0.126 µM)
fractional inhibitory concentration index (FICI) [29]: 0.375
selectivity ratio [30]: 1070
CC50 [31]: 64 µg/mL (≈ 134 µM)
fractional inhibitory concentration index (FICI) [32]: 1.06
fractional inhibitory concentration index (FICI) [33]: 1.5
fractional inhibitory concentration index (FICI) [34]: 0.065
fractional inhibitory concentration index (FICI) [35]: 2
MIC80 [36]: 8 µg/mL (≈ 16.8 µM)
fractional inhibitory concentration index (FICI) [37]: 0.086
fractional inhibitory concentration index (FICI) [38]: 2.098
MIC80 [39]: > 16 µg/mL
MIC80 [40]: > 16 µg/mL

Cc1ccccc1C(=O)N/N=C/c1cc(Br)ccc1O
inhibition (INH) [41]: Dose-dependent effect
inhibition [42]: Dose-dependent effect
Activity [43]: Active

OC(Cn1cncn1)(Cn1cncn1)c1ccc(F)cc1F
Activity [43]: Active
